Experiment [1] deals with Rattus norvegicus. As to the kind of experiment: Antiinflammatory activity against 3h carrageenan pleurisy (edma) in rat at 20 mg/kg peroral administration. In kind it is functional. Particulars: route oral. Summed up: (§1)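 Rat 3 h carrageenan pleurisy model, read out as pleural cell count and as edema. Compounds given orally, either as % inhibition at 20 mg/kg or as ED50 in mg/kg. Each compound tested two or three times.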

Experiment [2] relates to Rattus norvegicus. The experiment in a line: Inhibition of trypsin hyperalgesia when administered perorally in rat. Type of experiment: functional. The procedure, abridged: (§2)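 Rat trypsin hyperalgesia model for mild analgesia. Compounds given orally, either as % inhibition at 20 mg/kg or as ED50 in mg/kg. Each compound tested two or three times.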
In experiment [3] the test system is Rattus norvegicus. As to the kind of experiment: Percent inhibition of analgesia activity when administered perorally at 20 mg/kg in rat. In kind it is functional. The procedure, abridged: as §2
Experiment [4] relates to Rattus norvegicus. The experiment in a line: Antiinflammatory activity against 3h carrageenan pleurisy (cells) in rat at 20 mg/kg peroral administration. In kind it is functional. Particulars: route oral. The procedure, abridged: as §1
Experiment [5] has as its system Mus musculus. As to the kind of experiment: Effective dose required for muscle relaxant profile in mouse by rotarod assay, when compound administered perorally. Type of experiment: functional. Particulars: po. Summed up: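 Rotorod model of sedation, mouse, with oral dosing. Used for compounds that passed the Straub tail ip screen. At least three doses, N=6 animals per dose group. ED50 in mg/kg.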
On the technique in general: The rotarod test checks motor coordination on a turning rod.

The subject of experiment [6] is Mus musculus. As to the kind of experiment: Percent inhibition of muscle relaxant profile evaluated by straub tail assay when administered intraperitoneally at 100 mg/kg in mouse. Type of experiment: functional. The note with it: route intraperitoneal; for % effect at 100 mg/kg: Mus musculus. Summed up:
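Morphine-induced Straub tail model of muscle relaxant activity, mouse. Compound given intraperitoneally at 100 mg/kg and read out as % inhibition.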

The test system of experiment [7] is Mus musculus. The experiment in a line: Effective dose required for muscle relaxant profile evaluated by straub tail assay when administered perorally in mouse. In kind it is functional. The note with it: po. Summed up: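 Morphine-induced Straub tail model of muscle relaxant activity, mouse, with oral dosing. Oral testing followed only where ip inhibition at 100 mg/kg exceeded 50%. At least three doses, N=6 animals per dose group. ED50 in mg/kg.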

In experiment [8] the test system is Rattus norvegicus. The experiment in a line: Antiinflammatory activity against 3h carrageenan pleurisy (cells) in rat peroral administration. In kind it is functional. Particulars: po. The procedure, abridged:
as §1

The subject of experiment [9] is Rattus norvegicus. The experiment in a line: Antiinflammatory activity against 3h carrageenan pleurisy (edma) in rat peroral administration. Type of experiment: functional. Particulars: po. Summed up:
as §1

A short description of experiment [10]: Ratio of rotarod to that of staub tail. In kind it is functional. The procedure, abridged:
(§3)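 Oral rotorod ED50 divided by oral Straub tail ED50, both in mouse, as an index of sedative potential. Each ED50 from at least three doses, N=6 animals per dose.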

Experiment [11] is described as follows: Ratio of rotarod to that of straub tail. In kind it is functional. Summed up: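 Ratio of oral rotorod ED50 (sedation) to oral ED50 in the morphine-induced Straub tail test. Only compounds giving >50% inhibition in the Straub tail test at 100 mg/kg ip went on to oral testing in both assays. Each assay generally used at least three doses with N=6 animals per dose group; variability approximately 15%.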

The species entered for experiment [12] is Rattus norvegicus. The experiment in a line: Antiinflammatory activity against trypsin hyperalgesia in rat at peroral dose of compound. The note with it: po.
Experiment [13] concerns Rattus norvegicus. The experiment in a line: Antiinflammatory activity against 3h carrageenan pleurisy (edma) in rat mg/kg peroral administration. In kind it is functional. Particulars: po. Summed up:
as §1

Experiment [14] can be described thus: Ratio of rotarod to that of staub tail; ND is activity not determined. Type of experiment: functional. The procedure, abridged:
as §3

Where [15] appears, read: Rattus norvegicus, po, read-out: ED50.

Where only a bound is given, the exact number is not on record here.

With `NC(=O)/C=C1\CCc2cc(Cl)cc(Cl)c21`, the ED50 is 34 mg/kg with Rattus norvegicus [1]; more than 10 mg/kg in the experiment on Rattus norvegicus [2] (setting [15]); 5 mg/kg in the experiment with Rattus norvegicus [4]; 55 mg/kg with Mus musculus [5]; less than 100 mg/kg in the experiment with Mus musculus [7]. Further, testing at 20 mg/kg with Rattus norvegicus [3] (Rattus norvegicus, po) gave an inhibition in vivo of 79%. The % effect at 100 mg/kg with Mus musculus [6] (ip) came out at 100%.

Regarding `NC(=O)/C=C1\CCc2c(Br)cc(F)cc21`, the ED50 with Rattus norvegicus [8] and in the experiment on Rattus norvegicus [9] was more than 20 mg/kg throughout.

Compound `CNC(=O)/C=C1\CCc2cc(Cl)c(F)cc21` had an inhibition in vivo at 20 mg/kg in the experiment on Rattus norvegicus [3] (Rattus norvegicus, po) of 22%. The % effect at 100 mg/kg in the experiment on Mus musculus [6] (ip) turned out to be 17%.

As to `CC(C)Cc1ccc(C(C)C(=O)O)cc1` (centres undefined) [IBUPROFEN], the ED50 came out at 8 mg/kg in the experiment on Rattus norvegicus [1] and 34 mg/kg with Rattus norvegicus [4].

`O=C(/C=C1\CCc2cc(Cl)c(F)cc21)NC1CC1`: at 20 mg/kg the inhibition in vivo in the experiment with Rattus norvegicus [3] (Rattus norvegicus, po) was 27%.

`Cc1cc(F)cc2c1CC/C2=C\C(=O)NC1CC1`: the inhibition in vivo at 20 mg/kg with Rattus norvegicus [1] turned out to be 7%; in the experiment on Rattus norvegicus [3] (route oral) it was 97%; in the experiment on Rattus norvegicus [4] it was 5%.

`NC(=O)/C=C1\CCc2c(Cl)cc(F)cc21` (stereo in doubt) [listing 1 of 2 here]: the ED50 in the experiment with Rattus norvegicus [2] (setting [15]) is 7 mg/kg; in the experiment on Mus musculus [5], 96 mg/kg; with Mus musculus [7] it was 73 mg/kg. The same compound gave an inhibition in vivo at 20 mg/kg in the experiment on Rattus norvegicus [3] (Rattus norvegicus, po) of 70%.

For `NC(=O)/C=C1\CCc2c(Cl)cc(F)cc21` (stereo in doubt; 3), the ED50 in the experiment with Rattus norvegicus [2] stood at 4 mg/kg; in the experiment on Rattus norvegicus [8] it was 11 mg/kg; in the experiment with Rattus norvegicus [9], 11 mg/kg. For the same compound, in the experiment on Rattus norvegicus [3] (route oral, 20 mg/kg), the Inhibition turned out to be 79%. Further, the % effect with Mus musculus [6] came to 0%.

Regarding `NC(=O)/C=C1\CCc2cc(Cl)c(F)cc21`, in experiment [10], the Ratio was 1.1. Further, in the experiment with Rattus norvegicus [3] (Rattus norvegicus, po), the inhibition in vivo at 20 mg/kg came out at 19%. Further, the figures for the ED50 in the experiment on Mus musculus [5] and in the experiment with Mus musculus [7] were 56 mg/kg and 50 mg/kg, respectively. The same compound gave a % effect at 100 mg/kg with Mus musculus [6] (ip) of 100%.

`CNC(=O)/C=C1\CCc2c(Cl)cc(F)cc21`: the results for the 50% effective dose (ED50) with Rattus norvegicus [2] (setting [15]), in the experiment on Rattus norvegicus [8] and with Rattus norvegicus [9] were 1.4 mg/kg, 8 mg/kg and 5 mg/kg, respectively. Also, in the experiment with Rattus norvegicus [3] (route oral), the inhibition in vivo at 20 mg/kg was found to be 100%. The same compound gave a % effect at 100 mg/kg in the experiment with Mus musculus [6] (ip) of 50%.

`O=C(/C=C1\CCc2c(F)cc(Cl)cc21)NC1CC1`: in the experiment with Rattus norvegicus [3] (Rattus norvegicus, po), the inhibition in vivo at 20 mg/kg was found to be 31%.

On to `O=C(/C=C1\CCc2c(Cl)cc(F)cc21)NC1CC1`, for which the ED50 in the experiment with Rattus norvegicus [2] (setting [15]) amounted to 0.9 mg/kg; in the experiment with Mus musculus [5] it was 44 mg/kg; in the experiment on Mus musculus [7] it was 44 mg/kg. For the same compound, in experiment [10], the Ratio worked out at 1. In addition, 20 mg/kg produced 75% inhibition in vivo in the experiment on Rattus norvegicus [3] (Rattus norvegicus, po). This compound registered a % effect at 100 mg/kg in the experiment with Mus musculus [6] (ip) of 100%.

For `NC(=O)/C=C1\CCc2c(F)cc(F)cc21`, the ED50 in the experiment with Rattus norvegicus [1] is 15 mg/kg; in the experiment with Rattus norvegicus [2] (setting [15]) it was 4 mg/kg; in the experiment with Rattus norvegicus [8], 19 mg/kg; with Mus musculus [7], 68.7 mg/kg. Also, the inhibition in vivo at 20 mg/kg in the experiment on Rattus norvegicus [3] (route oral) amounted to 100%. The inhibition in vivo at 100 mg/kg in the experiment with Mus musculus [6] (ip) came to 100%. In addition, the Ratio in experiment [11] turned out to be 2.

In the case of `NC(=O)/C=C1\CCc2c(F)cc(Cl)cc21`, the inhibition in vivo at 20 mg/kg with Rattus norvegicus [1] turned out to be 36%; in the experiment on Rattus norvegicus [4], 34%. In addition, in the experiment on Rattus norvegicus [2] (setting [15]), the ED50 is more than 10 mg/kg. Besides, the % effect at 100 mg/kg in the experiment on Mus musculus [6] (ip) was 33%.

In the experiment filed under Rattus norvegicus [12], `COc1ccc2cc([C@H](C)C(=O)O)ccc2c1` [NAPROXEN] showed an ED50 of 14 mg/kg.

On to `NC(=O)/C=C1\CCc2c(Cl)cc(Cl)cc21`, for which the ED50 worked out at 4.1 mg/kg in the experiment with Rattus norvegicus [2] (setting [15]), 25 mg/kg in the experiment with Rattus norvegicus [8] and 20 mg/kg in the experiment on Rattus norvegicus [9]. In the experiment on Mus musculus [6], this compound came in with a % effect of 0%.

In the case of `CNC(=O)/C=C1\CCc2c(Cl)cc(Cl)cc21`, the inhibition in vivo at 20 mg/kg in the experiment with Rattus norvegicus [3] (Rattus norvegicus, po) was found to be 12%; in the experiment with Rattus norvegicus [4], 9%. The % effect at 100 mg/kg with Mus musculus [6] (ip) is 83%. Moreover, in the experiment on Mus musculus [7], the ED50 is more than 100 mg/kg.

Take `CNC(=O)/C=C1\CCc2cc(Cl)cc(Cl)c21`: the inhibition in vivo at 20 mg/kg in the experiment on Rattus norvegicus [1] amounted to 34%; with Rattus norvegicus [3] (Rattus norvegicus, po), 22%; in the experiment on Rattus norvegicus [4] it was 0%. This compound also displayed a % effect at 100 mg/kg in the experiment on Mus musculus [6] (ip) of 50%.

As for `Cc1cc(Cl)c2c(c1)/C(=C/C(N)=O)CC2`, the ED50 in the experiment with Rattus norvegicus [13] and with Rattus norvegicus [8] was more than 25 mg/kg throughout.

Regarding `CNC(=O)/C=C1\CCc2c(C)cc(F)cc21`, the inhibition in vivo at 20 mg/kg is 40% in the experiment with Rattus norvegicus [1]; 77% with Rattus norvegicus [3] (Rattus norvegicus, po); 15% with Rattus norvegicus [4]. Moreover, the % effect at 100 mg/kg in the experiment with Mus musculus [6] (ip) amounted to 67%.

For the compound `NC(=O)/C=C1\CCc2c(Cl)cc(F)cc21` (stereo in doubt) [listing 2 of 2 here], the Ratio in experiment [14] came out at 1.3.

Consider `Cc1cc(F)cc2c1CC/C2=C\C(N)=O`, for which the inhibition in vivo at 20 mg/kg is 24% in the experiment with Rattus norvegicus [1]; 92% in the experiment with Rattus norvegicus [3] (Rattus norvegicus, po); 11% in the experiment with Rattus norvegicus [4]. The ED50 with Rattus norvegicus [2] (setting [15]) was 10 mg/kg. The same compound gave a % effect with Mus musculus [6] of 0%.

The term ED50 denotes the dose at which the effect has come halfway, by size or by number of responders. In general, inhibition in vivo refers to how much of the control response was suppressed. One may read the Inhibition as the share of the control response that was lost under treatment. High values mean a response far below the control, low ones a response near the control.

Values taken from ChEMBL document CHEMBL1145956, “Indanylidenes. 2. Design and synthesis of (E)-2-(4-chloro-6-fluoro-1-indanylidene)-N-methylacetamide, a potent antiinflammatory and analgesic agent without centrally acting muscle relaxant activity” (2003).
